≈ marks a conversion by molar mass, not a printed value. Calls of active or inactive are those of the source. The calls are words filed in the database; no cut-off is given here.
Columns and labels:
Staphylococcus aureus = experiment: Antibacterial activity against Staphylococcus aureus; type: functional
Streptococcus pyogenes = experiment: Antibacterial activity against Streptococcus pyogenes; type: functional
Pseudomonas aeruginosa = experiment: Antibacterial activity against Pseudomonas aeruginosa; type: functional
[1] = tested on: Trichophyton interdigitale; experiment: Antifungal activity against Trichophyton mentagrophytes var. interdigitale; type: functional
[2] = Antioxidant activity assessed as AAPH scavenging activity by measuring residual fluorescence at 10 uM measured at 1 min interval for 30 mins by ORAC fluorescein assay relative to control; type: functional
Method in brief: (§1)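 ORAC-FL assay with fluorescein as the probe and AAPH as the peroxyl radical generator. The loss of fluorescence over time was followed, and the result is given as % fluorescence restored at 10 and 50 µM. Each value is the mean of two independent experiments.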

Nannizzia gypsea = experiment: Antifungal activity against Trichophyton gypseum; type: functional
Rattus norvegicus [3] = experiment: Antiinflammatory activity in rat model of carrageenan-induced paw edema assessed as inhibition of hind paw swelling at 15 mg/kg, ip measured after 1 hr relative to control; type: functional
Epidermophyton floccosum = experiment: Antifungal activity against Epidermophyton floccosum; type: functional
Candida albicans = experiment: Antifungal activity against Candida albicans; type: functional
Microsporum canis = experiment: Antifungal activity against Microsporum canis; type: functional
Serratia marcescens = experiment: Antibacterial activity against Serratia marcescens; type: functional
Trichophyton tonsurans = experiment: Antifungal activity against Trichophyton tonsurans; type: functional
Klebsiella pneumoniae = experiment: Antibacterial activity against Klebsiella pneumoniae; type: functional
NHDF = experiment: Cytotoxicity against HDF cells; type: cell-based, Homo sapiens
[4] = Antioxidant activity assessed as AAPH scavenging activity by measuring residual fluorescence at 50 uM measured at 1 min interval for 30 mins by ORAC fluorescein assay relative to control; type: functional; method in brief: as §1
Citrobacter braakii = experiment: Antibacterial activity against Citrobacter braakii; type: functional
HeLa = experiment: Cytotoxicity against human HeLa cells; type: functional, cell-based; conditions: for IC50: Homo sapiens, HeLa, read-out: IC50
[5] = Acute toxicity in mouse at 60 mg/kg, ip administered as single dose; type: organism-based; conditions: in vivo
Method in brief: (§2)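 Mice, single intraperitoneal dose, following OECD Guideline for testing of chemicals; three mice per dose level; doses tested 10–300 mg/kg. Read-out is the number of survivors out of 3, used to estimate the expected LD50 range.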

[6] = tested on: Mycobacterium tuberculosis; experiment: Antitubercular activity against Mycobacterium tuberculosis H37Rv; type: functional
Method in brief: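 Mycobacterium tuberculosis strain H37Rv; minimum inhibitory concentration (MIC) taken as the lowest level needed to inhibit bacterial growth; isoniazid and pyrazinamide served as reference drugs.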

Shigella flexneri = experiment: Antibacterial activity against Shigella flexneri; type: functional
Trichophyton violaceum = experiment: Antifungal activity against Trichophyton violaceum; type: functional
Erythrocyte [7] = experiment: Antioxidant activity in human erythrocytes assessed as protection against AAPH-induced hemolysis at 50 uM preincubated for 20 mins followed by AAPH addition and measured after 2 hrs by spectrophotometric method relative to control; type: functional; conditions: time 140 min, 2.333 h
Method in brief: (§3)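 Erythrocyte hemolysis assay with AAPH as the free-radical initiator, testing 50 and 400 µM. Results are expressed as relative protection of membranes against oxidative damage, each the mean of two independent experiments.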

[8] = Antioxidant activity assessed as trolox equivalent of ABTS radical scavenging activity measured after 1 hr by UV-vis spectrophotometric method; type: functional
Method in brief: (§4)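 ABTS cation-radical decolorization was read spectrophotometrically as the fall in absorbance after 1 h. Trolox was the reference. TEAC was taken as the ratio of concentration-response slopes, test/Trolox, and IC50 was also derived. Data are mean ± SEM, n = 3.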

Escherichia coli = experiment: Antibacterial activity against Escherichia coli; type: functional
Proteus vulgaris = experiment: Antibacterial activity against Proteus vulgaris; type: functional
Rattus norvegicus [9] = experiment: Antiinflammatory activity in rat model of carrageenan-induced paw edema assessed as inhibition of hind paw swelling at 15 mg/kg, ip measured after 3 hrs relative to control; type: functional
Rattus norvegicus [10] = experiment: Antiinflammatory activity in rat model of carrageenan-induced paw edema assessed as inhibition of hind paw swelling at 15 mg/kg, ip measured after 5 hrs; type: functional, organism-based
Erythrocyte [11] = experiment: Antioxidant activity in human erythrocytes assessed as protection against AAPH-induced hemolysis at 400 uM preincubated for 20 mins followed by AAPH addition and measured after 2 hrs by spectrophotometric method relative to control; type: functional; conditions: time 140 min, 2.333 h; method in brief: as §3
Neisseria gonorrhoeae = experiment: Antibacterial activity against Neisseria gonorrhoeae; type: functional
Trichophyton rubrum = experiment: Antifungal activity against Trichophyton rubrum; type: functional
Rattus norvegicus [12] = experiment: Analgesic activity in rat assessed as prolongation of latency period at 15 mg/kg, ip measured after 1 hr by hot-plate test relative to control; type: functional
Method in brief: (§5)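 Hot-plate test in rats. Compounds were given by intraperitoneal injection. Latency was read at 1 h and, for some compounds, also at 2 h after dosing. Results are expressed as % prolongation of the latent period versus vehicle-treated control. Significance was given as p-values.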

[13] = Selectivity index, ratio of IC50 for HDF cells to IC50 for human HeLa cells; type: toxicity; conditions: HDF cells versus HeLa cells, read-out: Ratio IC50
Rattus norvegicus [14] = experiment: Analgesic activity in rat assessed as prolongation of latency period at 10 mg/kg, ip measured after 1 hr by hot-plate test relative to control; type: functional; method in brief: as §5
[15] = Acute toxicity in mouse at 70 mg/kg, ip administered as single dose; type: organism-based; conditions: in vivo; method in brief: as §2
Rattus norvegicus [16] = experiment: Antiinflammatory activity in rat model of carrageenan-induced paw edema assessed as inhibition of hind paw swelling at 10 mg/kg, ip measured after 3 hrs relative to control; type: functional
Rattus norvegicus [17] = experiment: Antiinflammatory activity in rat model of carrageenan-induced paw edema assessed as inhibition of hind paw swelling at 10 mg/kg, ip measured after 1 hr relative to control; type: functional
Rattus norvegicus [18] = experiment: Antiinflammatory activity in rat model of carrageenan-induced paw edema assessed as inhibition of hind paw swelling at 25 mg/kg, ip measured after 5 hrs; type: functional, organism-based
[19] = Acute toxicity in mouse at 300 mg/kg, ip administered as single dose; type: organism-based; conditions: in vivo; method in brief: as §2
Rattus norvegicus [20] = experiment: Analgesic activity in rat assessed as prolongation of latency period at 25 mg/kg, ip measured after 1 hr by hot-plate test relative to control; type: functional, organism-based; method in brief: as §5
Rattus norvegicus [21] = experiment: Analgesic activity in rat assessed as prolongation of latency period at 15 mg/kg, ip measured after 2 hrs by hot-plate test relative to control; type: functional; method in brief: as §5
[22] = Antioxidant activity assessed as ABTS radical scavenging activity measured after 1 hr by UV-vis spectrophotometric method; type: functional; method in brief: as §4
[23] = Acute toxicity in ip dosed mouse administered as single dose; type: organism-based; conditions: in vivo; method in brief: as §2

Compound | MIC (Staphylococcus aureus) | MIC (Streptococcus pyogenes) | MIC (Pseudomonas aeruginosa) | MIC [1] | Activity [2] | MIC (Nannizzia gypsea) | MIC (Epidermophyton floccosum) | MIC (Candida albicans) | MIC (Microsporum canis) | MIC (Serratia marcescens) | MIC (Trichophyton tonsurans) | MIC (Klebsiella pneumoniae) | Activity [4] | MIC (Citrobacter braakii) | Activity (HeLa) | IC50 (HeLa) | MIC (Shigella flexneri) | MIC (Trichophyton violaceum) | fold change (FC) (Erythrocyte [7]) | Activity [8] | also measured
Cl.Cn1nc(C(F)(F)F)c(N)c1-c1ccccc1 | > 250 µg/mL | > 250 µg/mL | > 250 µg/mL | > 200 µg/mL | 38.2% | > 200 µg/mL | 200 µg/mL | > 200 µg/mL | 200 µg/mL | > 250 µg/mL | > 200 µg/mL | > 250 µg/mL | 79% | > 250 µg/mL | Dose-dependent effect | 0.074 µM | > 250 µg/mL | 200 µg/mL | 1.19 | inactive | inhibition in vivo at 15 mg/kg (Rattus norvegicus [3]): 54.3%; IC50 (NHDF; nhdf): Not Active; Activity [5]: Non-Toxic; MIC [6]: 12.5 µg/mL; MIC (Escherichia coli): > 250 µg/mL; MIC (Proteus vulgaris): > 250 µg/mL; inhibition in vivo at 15 mg/kg (Rattus norvegicus [9]): 32.9%; Activity (Rattus norvegicus [10]): Active; fold change (FC) (Erythrocyte [11]): 1.11; MIC (Neisseria gonorrhoeae): > 250 µg/mL; MIC (Trichophyton rubrum): 200 µg/mL; Activity (Rattus norvegicus [12]): 100.74%; selectivity ratio [13]: > 1350
O=C(O)Cc1ccccc1Nc1c(Cl)cccc1Cl [DICLOFENAC] | – | – | – | – | – | – | – | – | – | – | – | – | – | – | – | – | – | – | – | – | Activity (Rattus norvegicus [14]): 57.1%; Activity [15]: Non-Toxic; inhibition in vivo at 10 mg/kg (Rattus norvegicus [16]): 61.8%; inhibition in vivo at 10 mg/kg (Rattus norvegicus [17]): 53.9%
Cc1ccc(-c2c(N=O)c(C(F)(F)F)nn2-c2ccc(S(N)(=O)=O)cc2)cc1 | > 250 µg/mL | > 250 µg/mL | > 250 µg/mL | 200 µg/mL (≈ 487 µM) | – | 200 µg/mL (≈ 487 µM) | 200 µg/mL (≈ 487 µM) | > 200 µg/mL | 200 µg/mL (≈ 487 µM) | > 250 µg/mL | 200 µg/mL (≈ 487 µM) | > 250 µg/mL | – | > 250 µg/mL | – | – | > 250 µg/mL | > 200 µg/mL | – | – | Activity (Rattus norvegicus [18]): inactive; Activity [19]: Non-Toxic; Activity (Rattus norvegicus [20]): inactive; MIC (Escherichia coli): > 250 µg/mL; MIC (Proteus vulgaris): > 250 µg/mL; MIC (Neisseria gonorrhoeae): 31.2 µg/mL (≈ 76 µM); MIC (Trichophyton rubrum): 200 µg/mL (≈ 487 µM)
Cc1ccc(C2=NN(c3ccc(S(N)(=O)=O)cc3)C(O)(C(F)(F)F)/C2=N/O)cc1 (stereo not given) | – | – | – | – | 38.5% | – | – | – | – | – | – | – | 59.4% | – | Dose-dependent effect | 7.23 µM | – | – | 1.09 | 0.48 equiv | inhibition (Rattus norvegicus [3]): inactive; Activity [19]: Non-Toxic; Activity (Rattus norvegicus [21]): 96.55%; IC50 [22]: 45.3 µM; IC50 (NHDF; Homo sapiens, NHDF, read-out: IC50): 99.3 µM; inhibition (Rattus norvegicus [9]): inactive; Activity (Rattus norvegicus [10]): Active; fold change (FC) (Erythrocyte [11]): 1.08; Activity (Rattus norvegicus [12]): 58.9%; LD50 [23]: > 300 mg/kg; selectivity ratio [13]: 13.7
